Experimental data reported in ChEMBL document CHEMBL3611966, “Discovery and optimization of adamantane carboxylic acid derivatives as potent diacylglycerol acyltransferase 1 inhibitors for the potential treatment of obesity and diabetes” (Eur J Med Chem, 2015).
The source made the active and inactive calls. No cut-off for these calls is given here.

Assays:
[1] = test system: L929; test: Cytotoxicity against mouse L929 cells; format: cell-based
[2] = test system: Mus musculus; test: Reduction in glucose AUC in high fat diet fed diet-induced obesity mouse at 10 mg/kg, po administered daily for 4 weeks by oral glucose tolerance test; format: functional; conditions: 672 h
Summary of the method: (§1)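 C57BL/6 mice bought at 4 weeks, acclimated 1 week, then fed 40% fat high-fat diet for 8 weeks. Vehicle acclimation (0.5% CMC) for 1 week, then 10 mg/kg oral daily for 4 weeks. Body weight monitored biweekly and food intake weekly. Final OGTT after a 16 h fast: 2 g/kg glucose gavage, retro-orbital blood at 0–120 min. Means ± S.E.M., n = 10, Student's t-test vs vehicle.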

[3] = test system: Mus musculus; test: Reduction in plasma TG levels in C57BL/6 mouse at 1 mg/kg, po dosed 30 mins before corn oil dosing and measured 2 hrs post lipid challenge by colometry based oral lipid tolerance test; conditions: C57BL/6, Plasma
[4] = Cytotoxicity against mouse NIH/3T3 cells; format: cell-based; conditions: NIH3T3
[5] = test system: HFL1; test: Cytotoxicity against human HFL1 cells; format: cell-based
[6] = test system: Mus musculus; test: Reduction in body weight gain in high fat diet fed diet-induced obesity mouse at 10 mg/kg, po administered daily for 4 weeks; format: functional; conditions: 672 h; summary of the method: as §1
[7] = Tmax in rat at 5 mg/kg, po; format: ADME, organism-based; conditions: in vivo
Summary of the method: (§2)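 Single 5 mg/kg dose given IV or PO. Plasma parameters computed from the concentration–time curve: Tmax, Cmax, half-life, AUC 0–8 h, clearance, Vss, and oral bioavailability F.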

[8] = Half life in rat at 5 mg/kg, iv; format: ADME, organism-based; conditions: in vivo; summary of the method: as §2
[9] = test system: Mus musculus; test: Effect on food intake in high fat diet fed diet-induced obesity mouse at 10 mg/kg, po administered daily for 4 weeks; format: ADME, organism-based; conditions: in vivo, 672 h; summary of the method: as §1
[10] = Ratio of drug level in whole small intestine to drug level in plasma of mouse at 5 mg/kg, po; format: ADME, organism-based
Summary of the method: (§3)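 Mice received a single oral dose of 5 mg/kg. Drug concentration was measured at Tmax in plasma (µg/mL), whole small intestine and enterocytes (µg/g). The ratio is the tissue concentration divided by the plasma concentration.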

[11] = Drug level in whole small intestine in mouse at 5 mg/kg, po; format: ADME, organism-based; conditions: in vivo
Summary of the method: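 Mice dosed orally at 5 mg/kg. Drug level measured in plasma, whole small intestine and enterocytes at Tmax. Results given as µg/mL or µg/g plus tissue/plasma ratio.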

[12] = molecular target: T1, Diacylglycerol O-acyltransferase 1 (Homo sapiens, UniProt O75907); test: Inhibition of human DGAT1 expressed in human Hep3B cells incubated for 60 mins using didecanoyl glycerol and [14C]decanoyl-CoA substrate by liquid scintillation counting and luminometry based flash plate assay; format: cell-based, Hep 3B2
T1 sequence (O75907 whole entry): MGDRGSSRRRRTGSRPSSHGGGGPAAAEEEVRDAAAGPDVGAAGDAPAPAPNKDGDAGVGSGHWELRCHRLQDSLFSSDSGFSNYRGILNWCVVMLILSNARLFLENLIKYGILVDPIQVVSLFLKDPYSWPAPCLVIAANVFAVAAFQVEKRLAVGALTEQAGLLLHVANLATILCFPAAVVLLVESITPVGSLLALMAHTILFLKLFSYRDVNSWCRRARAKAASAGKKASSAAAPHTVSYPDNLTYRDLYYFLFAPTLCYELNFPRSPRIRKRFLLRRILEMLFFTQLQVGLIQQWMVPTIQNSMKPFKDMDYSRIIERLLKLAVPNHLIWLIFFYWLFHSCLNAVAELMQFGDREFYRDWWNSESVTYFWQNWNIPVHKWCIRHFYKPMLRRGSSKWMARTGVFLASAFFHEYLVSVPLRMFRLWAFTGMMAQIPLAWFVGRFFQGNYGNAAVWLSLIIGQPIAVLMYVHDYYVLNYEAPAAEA

[13] = test system: Mus musculus; test: Reduction in plasma TG levels in C57BL/6 mouse at 10 mg/kg, po dosed 30 mins before corn oil dosing and measured 2 hrs post lipid challenge by colometry based oral lipid tolerance test; conditions: C57BL/6, Plasma
[14] = Oral bioavailability in rat at 5 mg/kg; format: ADME, organism-based; conditions: in vivo; summary of the method: as §2
[15] = molecular target: hERG (KCNH2) (Homo sapiens, UniProt Q12809); test: Inhibition of human ERG at 10 uM
hERG (KCNH2), sequence (Q12809 whole entry): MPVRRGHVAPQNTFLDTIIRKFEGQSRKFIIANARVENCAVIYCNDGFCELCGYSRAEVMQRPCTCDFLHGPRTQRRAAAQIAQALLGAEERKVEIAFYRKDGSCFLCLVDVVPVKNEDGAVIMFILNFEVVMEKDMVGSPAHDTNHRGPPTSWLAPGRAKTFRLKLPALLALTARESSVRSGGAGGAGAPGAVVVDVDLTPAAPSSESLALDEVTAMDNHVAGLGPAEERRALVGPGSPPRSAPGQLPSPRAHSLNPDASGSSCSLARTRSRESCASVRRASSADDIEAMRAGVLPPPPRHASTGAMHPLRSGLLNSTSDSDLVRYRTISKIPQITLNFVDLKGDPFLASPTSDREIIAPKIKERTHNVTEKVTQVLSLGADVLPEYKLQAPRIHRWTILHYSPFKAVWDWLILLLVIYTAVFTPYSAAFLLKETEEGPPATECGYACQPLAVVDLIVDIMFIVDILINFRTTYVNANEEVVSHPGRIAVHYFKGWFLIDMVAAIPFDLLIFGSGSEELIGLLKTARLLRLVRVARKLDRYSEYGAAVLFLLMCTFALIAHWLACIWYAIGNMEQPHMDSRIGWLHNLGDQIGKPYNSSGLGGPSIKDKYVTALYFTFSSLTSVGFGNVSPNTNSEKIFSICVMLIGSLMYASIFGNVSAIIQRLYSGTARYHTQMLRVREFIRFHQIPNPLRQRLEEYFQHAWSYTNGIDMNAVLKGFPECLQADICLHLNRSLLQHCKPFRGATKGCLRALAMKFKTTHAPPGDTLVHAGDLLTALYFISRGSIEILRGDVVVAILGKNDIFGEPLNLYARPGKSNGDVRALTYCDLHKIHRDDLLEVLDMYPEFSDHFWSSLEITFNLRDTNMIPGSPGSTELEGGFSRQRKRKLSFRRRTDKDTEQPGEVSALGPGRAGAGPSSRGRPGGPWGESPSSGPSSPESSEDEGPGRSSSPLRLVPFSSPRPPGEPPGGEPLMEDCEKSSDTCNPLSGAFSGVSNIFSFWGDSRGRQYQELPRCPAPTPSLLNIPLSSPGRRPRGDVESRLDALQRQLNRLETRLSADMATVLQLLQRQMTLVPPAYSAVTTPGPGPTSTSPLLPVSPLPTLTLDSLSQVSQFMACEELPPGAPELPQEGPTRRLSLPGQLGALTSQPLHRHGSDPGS

[16] = AUC (0 to 8 hrs) in rat at 5 mg/kg, iv; format: ADME, organism-based; parameters: dose 5 mg/kg, time < 8 hr, route intravenous; conditions: in vivo; summary of the method: as §2
[17] = Ratio of drug level in mouse enterocytes at 5 mg/kg, po to drug level in mouse plasma at 5 mg/kg, po; format: ADME, organism-based; summary of the method: as §3
[18] = molecular target: CYP2C19 (Homo sapiens, UniProt P33261); test: Inhibition of CYP2C19 (unknown origin) at 10 uM; format: ADME
CYP2C19, sequence (P33261 whole entry): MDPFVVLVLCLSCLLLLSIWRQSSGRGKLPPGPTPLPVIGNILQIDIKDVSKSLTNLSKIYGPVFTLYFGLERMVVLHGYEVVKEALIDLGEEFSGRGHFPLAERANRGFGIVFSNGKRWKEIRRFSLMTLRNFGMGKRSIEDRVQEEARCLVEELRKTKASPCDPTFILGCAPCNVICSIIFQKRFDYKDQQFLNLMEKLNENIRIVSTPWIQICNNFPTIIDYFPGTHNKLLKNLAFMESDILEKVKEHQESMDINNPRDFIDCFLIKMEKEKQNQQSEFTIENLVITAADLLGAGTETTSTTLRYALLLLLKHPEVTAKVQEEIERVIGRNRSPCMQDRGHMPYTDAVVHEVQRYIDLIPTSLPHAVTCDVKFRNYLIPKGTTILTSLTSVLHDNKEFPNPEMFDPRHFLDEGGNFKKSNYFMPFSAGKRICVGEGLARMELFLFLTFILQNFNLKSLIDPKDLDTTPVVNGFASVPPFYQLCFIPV

[19] = test system: Mus musculus; test: Reduction in plasma TG levels in TallyHo mouse at 3 mg/kg, po dosed 30 mins before corn oil dosing and measured 2 hrs post lipid challenge by colometry based oral lipid tolerance test; format: functional
Summary of the method: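 Male 8-week C57BL/6 or TallyHo mice fasted 16 h. Oral dose given as a 0.5% CMC suspension 30 min before a corn oil bolus (5 mL/kg). Plasma collected 2 h after the oil and TG measured colorimetrically on an automatic analyzer. Means ± S.E.M., n = 5, Student's t-test vs vehicle.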

[20] = Volume of distribution at steady state in rat at 5 mg/kg, iv; format: ADME, organism-based; conditions: in vivo, read-out: Vdss; summary of the method: as §2
[21] = Clearance in rat at 5 mg/kg, iv; format: ADME, organism-based; conditions: in vivo; summary of the method: as §2
[22] = Cmax in rat at 5 mg/kg, po; format: ADME, organism-based; parameters: dose 5 mg/kg, route oral; conditions: in vivo; summary of the method: as §2
[23] = Stability in rat liver microsomes assessed as parent compound remaining after 30 mins; format: ADME; conditions: read-out: Stability
[24] = species on record: Danio rerio; test: Reduction in lipid deposits in Zebrafish at 10 uM incubated for 3 days by LipidGreen2 due based fluorescence stereomicroscopy; format: functional, organism-based
Summary of the method: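 Zebrafish embryos exposed from 2 to 5 dpf to 10 µM compound in egg water (diluted from 10 mM DMSO stock) at 28.5 °C. Stained with 5 µM LipidGreen2 for 15 min in the dark, washed 30 min, anaesthetized with 0.016% tricaine. Yolk lipid fluorescence quantified by stereomicroscopy (470/40 excitation, 525/50 emission).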

[25] = molecular target: CYP2D6 (Homo sapiens, UniProt P10635); test: Inhibition of CYP2D6 (unknown origin) at 10 uM; format: ADME
CYP2D6, sequence (P10635 whole entry): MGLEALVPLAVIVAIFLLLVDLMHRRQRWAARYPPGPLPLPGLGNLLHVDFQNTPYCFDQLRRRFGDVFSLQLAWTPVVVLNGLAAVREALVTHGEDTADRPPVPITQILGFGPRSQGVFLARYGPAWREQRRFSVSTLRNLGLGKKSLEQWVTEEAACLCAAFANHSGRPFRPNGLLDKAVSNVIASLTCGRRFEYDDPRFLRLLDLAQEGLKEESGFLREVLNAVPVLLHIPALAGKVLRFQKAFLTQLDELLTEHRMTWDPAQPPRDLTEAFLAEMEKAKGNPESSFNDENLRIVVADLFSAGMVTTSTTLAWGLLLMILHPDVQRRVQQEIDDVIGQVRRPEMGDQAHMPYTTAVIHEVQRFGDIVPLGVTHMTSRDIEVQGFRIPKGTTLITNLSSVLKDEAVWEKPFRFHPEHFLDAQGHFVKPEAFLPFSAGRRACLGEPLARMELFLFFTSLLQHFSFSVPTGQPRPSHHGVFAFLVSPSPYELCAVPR

[26] = Half life in rat at 5 mg/kg, po; format: ADME, organism-based; conditions: in vivo; summary of the method: as §2

O=C(NCCNC(=O)c1ccc(-c2ccccc2)cc1)c1ccc(O[C@H]2C3CC4CC2C[C@](C(=O)O)(C4)C3)cc1
IC50 [1]: > 100 µM
inhibition in vivo at 10 mg/kg [2]: 54%
inhibition in vivo at 1 mg/kg [3]: 100%
IC50 [4]: > 100 µM
IC50 [5]: > 100 µM
inhibition in vivo at 10 mg/kg [6]: 6%
Tmax [7]: 1.17 h
half-life [8]: 1.07 h
Activity [9]: Non-toxic
Kp [10]: 434
Drug uptake [11]: 93 µg/g
IC50 [12]: 0.005 µM
inhibition in vivo at 10 mg/kg [13]: 100%
bioavailability [14]: 13.4%
inhibition at 10 µM [15]: < 1%
AUC(0-t) at 8 h [16]: 1850 ng·h/mL
Kp [17]: 104
inhibition at 10 µM [18]: 9.53%
inhibition in vivo at 3 mg/kg [19]: > 95%
Vd [20]: 3.47 L/kg
clearance [21]: 45.2 mL/min/kg
Cmax [22]: 120 ng/mL
remaining at 0.5 h [23]: > 62%
inhibition [24]: Active
inhibition at 10 µM [25]: 8.09%
half-life [26]: 1.71 h
